Data on eleven compounds can be found in ChEMBL document CHEMBL4043277, “Enantioselective inhibitory abilities of enantiomers of notoamides against RANKL-induced formation of multinuclear osteoclasts” (Bioorg Med Chem Lett, 2017).

Calls of active or inactive are those of the source. No cut-off for these calls is given here.

What is called IC50 is the concentration at which inhibition is half-maximal. Usually inhibition stands for the relative decrease from the control value, in per cent.

Test [1] concerns RAW264. Put plainly: Inhibition of RANKL-induced formation of multinuclear osteoclasts in mouse RAW264 cells at 10 ug/ml after 4 days by p-NPP substrate based absorbance method. It counts as functional, cell-based. In short, it runs like this: (§1)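 RAW264 cells in MEMα/10% FBS were plated for one day, then treated with compound plus soluble RANKL (250 ng/mL) for four days. After a PBS wash, cells were lysed on ice for 10 min in TRAP buffer (tartrate/acetate, pH 5.7). Extract was incubated with 2.5 mM p-nitrophenyl phosphate at 37°C for 4 h and stopped with NaOH. A405 was read in quadruplicate.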

The nature of test [2]: Inhibition of RANKL-induced formation of multinuclear osteoclasts in mouse RAW264 cells after 4 days by p-NPP substrate based absorbance method. It counts as functional, cell-based. The conditions noted are these: RAW264.7, 96 h. In short, it runs like this:
as §1

The test system of test [3] is RAW264. Put plainly: Inhibition of RANKL-induced formation of multinuclear osteoclasts in mouse RAW264 cells at 5 uM after 4 days by TRAP staining based assay. The class given is functional, cell-based. In short, it runs like this: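 RAW264 cells were treated with compound plus soluble RANKL (250 ng/mL) for four days, then fixed in 4% paraformaldehyde for 10 min at room temperature. They were stained 1 h at room temperature with naphthol AS-MX phosphate/fast red violet LB in tartrate/acetate, pH 5.2. TRAP-positive cells with three or more nuclei were scored as multinuclear osteoclasts.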

Test [4] in a line: Inhibition of RANKL-induced Nfatc1 mRNA expression in mouse RAW264 cells at 5 uM after 5 days by RT-PCR method relative to control. It counts as functional. Particulars: RAW264.7, 120 h. In short, it runs like this:
(§2)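 RAW264 cells grown in MEMα with 10% heat-inactivated FBS and penicillin/streptomycin at 37°C, 5% CO2. Cells were co-treated with RANKL (50 ng/mL) and compound for five days. Total RNA was analysed by real-time RT-PCR with SYBR Green: 95 °C 10 min, then cycles of 95 °C 10 s, annealing 5 s, 72 °C 14 s. Expression was calculated from duplicate experiments.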

Test [5] can be described thus: Inhibition of RANKL-induced Acp5 mRNA expression in mouse RAW264 cells at 5 uM after 5 days by RT-PCR method relative to control. It counts as functional. Particulars: RAW264.7, 120 h. In short, it runs like this: as §2
Test [6] in a line: Inhibition of RANKL-induced Ctsk mRNA expression in mouse RAW264 cells at 5 uM after 5 days by RT-PCR method relative to control. The conditions noted are these: RAW264.7, 120 h. It counts as functional. In a few lines: as §2
Test [7] is described as follows: Inhibition of RANKL-induced Atp6v0d2 mRNA expression in mouse RAW264 cells at 5 uM after 5 days by RT-PCR method relative to control. The class given is functional. Particulars: RAW264.7, 120 h. In short, it runs like this: as §2
The nature of test [8]: Inhibition of RANKL-induced Dcstamp mRNA expression in mouse RAW264 cells at 5 uM after 5 days by RT-PCR method relative to control. It counts as functional. The conditions noted are these: RAW264.7, 120 h. In a few lines:
as §2

The nature of test [9]: Inhibition of RANKL-induced Ocstamp mRNA expression in mouse RAW264 cells at 5 uM after 5 days by RT-PCR method relative to control. It counts as functional. The conditions noted are these: RAW264.7, 120 h. In a few lines:
as §2

For the compound `CC1(C)C=Cc2c(ccc3c4c([nH]c23)C(C)(C)[C@H]2C[C@@]35CCCN3C(=O)[C@]2(C4)NC5=O)O1`, the “osteoclast formation inhibition (active/not active)” value in [1] is “Active”.
Regarding `CC1(C)C=Cc2c(ccc3c2N(O)C(=O)[C@]32C[C@]34NC(=O)[C@@]5(CCCN5C3=O)C[C@@H]4C2(C)C)O1`, in [1], the “osteoclast formation inhibition (active/not active)” value was “Active”.
On to `CC(C)=CCc1c(O)ccc2c3c([nH]c12)C(C)(C)[C@H]1CC24CCCN2C(=O)C1(C3)NC4=O` (mixture of isomers), for which the “osteoclast formation inhibition (active/not active)” value in test [1] is “Active”.
The same measure, in the same setting: for `CC1(C)C=Cc2c(ccc3c2NC(=O)[C@]32C[C@]34NC(=O)[C@@]5(CCCN5C3=O)C[C@@H]4C2(C)C)O1` the value was “Active”.
For `CC1(C)C=Cc2c(ccc3c4c([nH]c23)C(C)(C)[C@@H]2C[C@]35CCCN3C(=O)[C@@]2(C4)NC5=O)O1`, in test [1], the “osteoclast formation inhibition (active/not active)” value is “Active”.
Turning to `CC1(C)C=Cc2c(ccc3c2N(O)C(=O)[C@@]32C[C@@]34NC(=O)[C@]5(CCCN5C3=O)C[C@H]4C2(C)C)O1`, in [1], the “osteoclast formation inhibition (active/not active)” value is “Active”.
Turning to `C=CC(C)(C)[C@@]12Nc3c(ccc4c3C=CC(C)(C)O4)[C@]1(O)C[C@H]1C(=O)N3CCC[C@H]3C(=O)N12`, the “osteoclast formation inhibition (active/not active)” value in [1] was “inactive”.
Regarding `CC1(C)C=Cc2c(ccc3c2NC(=O)[C@@]32C[C@@]34NC(=O)[C@]5(CCCN5C3=O)C[C@H]4C2(C)C)O1`, in [1], the “osteoclast formation inhibition (active/not active)” value is “Active”.
The same measure, in the same setting: for `C=CC(C)(C)[C@]1(C[C@@H]2NC(=O)[C@@H]3CCCN3C2=O)C(=O)Nc2c1ccc1c2C=CC(C)(C)O1` the value was “inactive”.
With `CC(C)=CCc1c(O)ccc2c3c([nH]c12)C(C)(C)[C@H]1C[C@]24CCCN2C(=O)[C@@]1(C3)NC4=O`, in test [2], half-maximal inhibition (IC50) was put at 4.4 µM.
`CC(C)=CCc1c(O)ccc2c3c([nH]c12)C(C)(C)[C@@H]1C[C@@]24CCCN2C(=O)[C@]1(C3)NC4=O`: in [2], it took 1.7 µM to reach half-maximal inhibition (IC50). Moreover, the inhibition result in [3] was “inactive”. In addition, the inhibition at 5 µM in [4], in test [5], in test [6], in test [7], in test [8] and in [9] was 20 to 50% each time.
